Our source for the folding enthalpy and Tm values is the array DNA melting data of Ke et al. (doi:10.1101/2024.01.08.574731).

Data set [1] is described as follows: folding enthalpy; higher = less favourable; fluorescence melt of hairpins on a sequencing array, two-state fit. The conditions noted are these: sodium 0.088 M. In short, it runs like this: (§1)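 Cy3 signals were normalised both to pre-quench Cy3 and to control constructs. They came from library hairpins carrying annealed Cy3 and quencher oligos on a sequenced MiSeq flow cell, imaged in 50 mM Na-HEPES pH 8.0, 25 mM NaCl, in 2.5 °C steps up to 60 °C. Bootstrapped two-state fits gave melting temperature and folding enthalpy, and four replicates were combined by inverse variance. Fitted temperatures were then raised by 9.35 °C to match UV melts.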

The nature of data set [2]: melting temperature; fluorescence melt of hairpins on a sequencing array, two-state fit, raised by 9.35 °C to match UV melts. The conditions noted are these: sodium 0.088 M. Put shortly: as §1

As for GCGTGTACACGC ((((....)))), in data set [1], the folding enthalpy was -28.5 kcal/mol. Also, in data set [2], the Tm was 67.6 °C.

With GATCACATCCGTGATC ((((((....)))))), the folding enthalpy in data set [1] was -46 kcal/mol. Moreover, in data set [2], the Tm came out at 56.6 °C.

For the sequence GCCCAGCGAAAGCTTGGC (((.(((....))).))), the folding enthalpy in data set [1] is -53 kcal/mol. Further, the Tm in data set [2] was 54.9 °C.

With GATTACCGAAAGGTATC (((.(((....)))))), the folding enthalpy in data set [1] was -14.4 kcal/mol. For the same sequence, the Tm in data set [2] stood at 36.1 °C.

Turning to GAGTGTGGAAACACGCTC (((.(((....))).))), the folding enthalpy in data set [1] was -26.9 kcal/mol. Besides, in data set [2], the Tm was found to be 54.5 °C.

Take GTACGCGGAAACGCGTGC (.(((((....))))).): the folding enthalpy in data set [1] was -15.4 kcal/mol. Besides, in data set [2], the Tm was 60.9 °C.

As for GCGAGGCGAAAGCTGCGC (((..((....))..))), in data set [1], the folding enthalpy was -29.5 kcal/mol. The Tm in data set [2] is 65.1 °C.

On to CGGCCCGGAAACGGCCCG (((.(((....))).))), for which, in data set [1], the folding enthalpy is -17.9 kcal/mol. In addition, in data set [2], the Tm came out at 51.8 °C.

In the case of GATCCGCTTCCGGATC ((((((....)))))), the folding enthalpy in data set [1] is -38.2 kcal/mol. For the same sequence, the Tm in data set [2] is 57.6 °C.

Consider GAGATTGGAAACGATCTC (((((.(....).))))), for which the folding enthalpy in data set [1] is -36.1 kcal/mol. For the same sequence, in data set [2], the Tm was 44.2 °C.

Consider GTCCGGCGAAAGCCCGAC (((.(((....))).))), for which the folding enthalpy in data set [1] was -20.1 kcal/mol. Also, the Tm in data set [2] was 45.2 °C.

As to GGTAATCGAAAGATACC (((.(((....)))))), in data set [1], the folding enthalpy is -27.2 kcal/mol. Also, in data set [2], the Tm came out at 40.5 °C.

Turning to GAGAGAGGAAACTCTCCC (.(((((....))))).), the folding enthalpy in data set [1] was -17 kcal/mol. Besides, the Tm in data set [2] was 37 °C.

Regarding GATCCGATAACGGATC ((((((....)))))), in data set [1], the folding enthalpy was -33.1 kcal/mol. The Tm in data set [2] was found to be 59.1 °C.

Take GATCTTTTCAAGATC ((((((...)))))): the folding enthalpy in data set [1] is -36.3 kcal/mol. In data set [2], the Tm was determined as 47.7 °C.

Take GTGACCGAAAGGTCTCAC ((((((....)))..))): in data set [1], the folding enthalpy is -10.6 kcal/mol. Further, the Tm in data set [2] was 41.2 °C.

For CGGACGGAAACGTACCCG ((((((....)))..))), in data set [1], the folding enthalpy is -14.4 kcal/mol. For the same sequence, in data set [2], the Tm stood at 34.5 °C.

As for GATACCGAAAGGTCTATC ((((((....)))..))), the folding enthalpy in data set [1] is -5.86 kcal/mol. The Tm in data set [2] is 19.6 °C.

GTTAACGGAAACGCTAAC ((((.((....)).)))): the folding enthalpy in data set [1] is -28.1 kcal/mol. For the same sequence, in data set [2], the Tm is 36.2 °C.

With GCACCCGGAAACAGGCGC ((.((.(....).)).)), the folding enthalpy in data set [1] was -22.3 kcal/mol. Also, the Tm in data set [2] stood at 32.8 °C.

As for GCGGGGGGCCGC ((((....)))), the folding enthalpy in data set [1] is -13.5 kcal/mol. Moreover, the Tm in data set [2] stood at 60.7 °C.

As to GCAATGGGAAACTGTTGC ((((..(....)..)))), in data set [1], the folding enthalpy was -27.7 kcal/mol. Besides, the Tm in data set [2] stood at 40.4 °C.

Turning to GTCATCGAAAGATGAC ((((((....)))))), the folding enthalpy in data set [1] was -31.2 kcal/mol. Moreover, in data set [2], the Tm was determined as 66.2 °C.

For GTTGGTCCGAAAGGAAAC (((..(((....)))))), in data set [1], the folding enthalpy is -23.4 kcal/mol. Moreover, the Tm in data set [2] turned out to be 36.9 °C.

With GAGAGCGAAAGCTAACTC ((((((....)))..))), the folding enthalpy in data set [1] was -12.7 kcal/mol. In addition, the Tm in data set [2] was determined as 33 °C.

Turning to GCCTGCCGAAAGGCCGGC (((.(((....))).))), the folding enthalpy in data set [1] was -22.4 kcal/mol. Besides, in data set [2], the Tm stood at 64.3 °C.

As for GCGGTGCGAAAGCAGAGC ((..(((....)))..)), the folding enthalpy in data set [1] was -33 kcal/mol. Moreover, the Tm in data set [2] came out at 63.5 °C.

Consider GCAACAGCGAAAGCTTGC (((..(((....)))))), for which the folding enthalpy in data set [1] was -19.5 kcal/mol. In data set [2], the Tm amounted to 46.6 °C.

For the sequence GTCCCAGGAAACTGGGGC (.(((((....))))).), the folding enthalpy in data set [1] is -40.6 kcal/mol. In data set [2], the Tm stood at 57.5 °C.

Take GCGCGTGGAAACACACGC (((.(((....))).))): in data set [1], the folding enthalpy was -34.1 kcal/mol. Moreover, the Tm in data set [2] came out at 57.4 °C.

With GGCTGCCCGAAAGGGGCC (((..(((....)))))), the folding enthalpy in data set [1] was -13.7 kcal/mol. In data set [2], the Tm worked out at 47.6 °C.

For GCTGAAGGAAACTTCGGC ((.((((....)))).)), in data set [1], the folding enthalpy is -49.4 kcal/mol. Further, the Tm in data set [2] was determined as 51.3 °C.

In the case of GTCGTCGAAAGACGTGAC ((((((....)))..))), the folding enthalpy in data set [1] is -10.8 kcal/mol. Besides, the Tm in data set [2] amounted to 39.6 °C.

In the case of GCTATTGGAAACAATAGC (((((((....))))))), the folding enthalpy in data set [1] was -47.7 kcal/mol. In data set [2], the Tm came to 56 °C.

Regarding GGCCCCGAAAGGGTGCC ((((((....))).))), the folding enthalpy in data set [1] is -23.3 kcal/mol. Also, the Tm in data set [2] was determined as 66.1 °C.

With CTTGCGAAAGCAAG (((((....))))), in data set [1], the folding enthalpy is -16.9 kcal/mol. Besides, in data set [2], the Tm was found to be 58.8 °C.

On to GTCACTCGAAAGAGAGAC (((.(((....))).))), for which the folding enthalpy in data set [1] is -35.4 kcal/mol. Also, in data set [2], the Tm amounted to 50.5 °C.
